Test results as given in ChEMBL document CHEMBL3351316, “Scaffold hopping approach on the route to selective tankyrase inhibitors” (Eur J Med Chem, 2014).
The source made the active and inactive calls. The calls are words filed in the database; no cut-off is given here.

What was measured:
[1] = biological target: T1, Poly [ADP-ribose] polymerase tankyrase-1 (Homo sapiens, UniProt O95271); experiment: Inhibition of GST-tagged human recombinant TNKS1 incubated for 1 hr using NAD+, biotinylated NAD+ and activated DNA by luminescence based assay
T1 sequence (O95271 whole entry): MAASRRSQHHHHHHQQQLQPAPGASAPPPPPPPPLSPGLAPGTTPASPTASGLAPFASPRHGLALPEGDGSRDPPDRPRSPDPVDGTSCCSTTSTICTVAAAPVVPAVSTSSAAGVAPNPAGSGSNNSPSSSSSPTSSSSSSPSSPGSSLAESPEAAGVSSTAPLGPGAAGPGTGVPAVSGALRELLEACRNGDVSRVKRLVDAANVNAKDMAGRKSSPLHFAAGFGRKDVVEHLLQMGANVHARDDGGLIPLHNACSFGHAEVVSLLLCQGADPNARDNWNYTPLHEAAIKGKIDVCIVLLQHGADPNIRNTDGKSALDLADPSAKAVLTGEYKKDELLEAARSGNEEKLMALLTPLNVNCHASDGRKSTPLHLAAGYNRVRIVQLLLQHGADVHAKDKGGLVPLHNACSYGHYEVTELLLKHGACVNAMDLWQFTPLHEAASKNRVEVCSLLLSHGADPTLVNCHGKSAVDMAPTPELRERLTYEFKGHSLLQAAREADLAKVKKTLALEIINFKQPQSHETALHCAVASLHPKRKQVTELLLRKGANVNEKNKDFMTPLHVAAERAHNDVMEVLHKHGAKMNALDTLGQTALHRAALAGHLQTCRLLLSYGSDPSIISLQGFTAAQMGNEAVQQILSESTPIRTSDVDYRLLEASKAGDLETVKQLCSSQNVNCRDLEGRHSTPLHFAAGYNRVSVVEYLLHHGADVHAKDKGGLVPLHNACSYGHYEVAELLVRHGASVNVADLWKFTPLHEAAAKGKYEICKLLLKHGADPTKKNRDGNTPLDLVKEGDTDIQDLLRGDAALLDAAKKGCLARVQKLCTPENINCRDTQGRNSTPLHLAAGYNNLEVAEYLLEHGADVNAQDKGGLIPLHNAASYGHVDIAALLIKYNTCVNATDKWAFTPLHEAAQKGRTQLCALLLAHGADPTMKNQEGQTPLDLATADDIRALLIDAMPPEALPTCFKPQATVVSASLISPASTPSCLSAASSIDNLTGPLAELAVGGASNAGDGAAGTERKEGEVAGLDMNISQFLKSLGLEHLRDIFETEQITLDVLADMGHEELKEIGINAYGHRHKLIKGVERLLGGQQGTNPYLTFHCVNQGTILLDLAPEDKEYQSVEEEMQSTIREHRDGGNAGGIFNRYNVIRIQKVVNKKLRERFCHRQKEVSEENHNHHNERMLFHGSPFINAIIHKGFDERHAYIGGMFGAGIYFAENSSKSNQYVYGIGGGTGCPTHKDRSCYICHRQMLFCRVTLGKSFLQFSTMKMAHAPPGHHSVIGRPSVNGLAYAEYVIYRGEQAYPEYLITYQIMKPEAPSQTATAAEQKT

[2] = biological target: Poly [ADP-ribose] polymerase 2 (Homo sapiens) (UniProt Q9UGN5); experiment: Inhibition of human recombinant PARP2 incubated for 1 hr using histone substrate at 10 uM by luminescence based assay
In short: (§1)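 Recombinant PARP enzyme reactions were run in duplicate for 1 h at rt on histone-coated plates in Tris·HCl pH 8.0 buffer with NAD+, biotinylated NAD+ and activated DNA. Detection used streptavidin-HRP for 30 min at rt, then a chemiluminescent developer. % inhibition = 100 − % activity, scaled between the no-compound (100%) and no-enzyme (0%) signals.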

RKO [3] = experiment: Growth inhibition of Wnt-negative human RKO cells at 1 uM to 10 uM; type: functional, cell-based
RKO [4] = experiment: Growth inhibition of Wnt-negative human RKO cells at >10 uM; type: functional, cell-based
[5] = biological target: Protein mono-ADP-ribosyltransferase PARP6 (Homo sapiens) (UniProt Q2NL67); experiment: Inhibition of human recombinant PARP6 at 10 uM incubated for 1 hr using NAD+, biotinylated NAD+ and activated DNA by luminescence based assay; in short: as §1
[6] = biological target: T2, Protein mono-ADP-ribosyltransferase PARP8 (Homo sapiens) (UniProt Q8N3A8); experiment: Inhibition of human recombinant PARP8 at 10 uM incubated for 1 hr using NAD+, biotinylated NAD+ and activated DNA by luminescence based assay; in short: as §1
T2 sequence (whole entry): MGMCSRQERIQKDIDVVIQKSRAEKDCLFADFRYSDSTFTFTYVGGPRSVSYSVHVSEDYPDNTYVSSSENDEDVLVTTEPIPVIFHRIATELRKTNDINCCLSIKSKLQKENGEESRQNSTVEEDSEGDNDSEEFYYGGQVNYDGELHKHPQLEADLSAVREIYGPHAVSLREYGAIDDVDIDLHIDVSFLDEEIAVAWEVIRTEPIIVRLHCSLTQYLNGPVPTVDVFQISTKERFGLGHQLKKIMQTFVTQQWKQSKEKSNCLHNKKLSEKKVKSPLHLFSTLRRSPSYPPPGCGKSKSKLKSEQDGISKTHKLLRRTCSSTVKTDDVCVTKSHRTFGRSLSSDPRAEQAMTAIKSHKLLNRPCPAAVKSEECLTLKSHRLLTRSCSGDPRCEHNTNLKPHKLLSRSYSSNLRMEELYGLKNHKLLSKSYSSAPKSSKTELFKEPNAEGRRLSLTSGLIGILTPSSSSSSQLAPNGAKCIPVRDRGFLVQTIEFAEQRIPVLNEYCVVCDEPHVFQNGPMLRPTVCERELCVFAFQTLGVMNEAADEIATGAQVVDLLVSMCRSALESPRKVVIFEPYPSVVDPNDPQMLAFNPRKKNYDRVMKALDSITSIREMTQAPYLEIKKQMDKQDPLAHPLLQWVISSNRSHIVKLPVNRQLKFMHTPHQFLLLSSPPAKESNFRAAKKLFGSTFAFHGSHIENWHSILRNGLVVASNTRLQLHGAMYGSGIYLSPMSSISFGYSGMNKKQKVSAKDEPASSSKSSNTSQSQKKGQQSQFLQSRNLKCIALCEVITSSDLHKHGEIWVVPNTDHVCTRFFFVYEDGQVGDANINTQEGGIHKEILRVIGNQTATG

[7] = biological target: T3, Protein mono-ADP-ribosyltransferase PARP11 (Homo sapiens) (UniProt Q9NR21); experiment: Inhibition of human recombinant PARP11 at 10 uM incubated for 1 hr using NAD+, biotinylated NAD+ and activated DNA by luminescence based assay; in short: as §1
T3 sequence (whole entry): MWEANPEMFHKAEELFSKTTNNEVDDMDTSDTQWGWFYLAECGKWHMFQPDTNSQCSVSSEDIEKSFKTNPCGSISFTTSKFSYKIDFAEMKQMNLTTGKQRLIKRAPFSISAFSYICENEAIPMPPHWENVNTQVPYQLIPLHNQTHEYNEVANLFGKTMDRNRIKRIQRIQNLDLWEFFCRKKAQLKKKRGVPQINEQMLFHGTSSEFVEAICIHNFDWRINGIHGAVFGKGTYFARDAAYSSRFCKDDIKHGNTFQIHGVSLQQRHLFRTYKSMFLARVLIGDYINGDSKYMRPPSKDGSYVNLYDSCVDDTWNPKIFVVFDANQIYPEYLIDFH

Poly [ADP-ribose] polymerase 2 (Homo sapiens), sequence (Q9UGN5 whole entry): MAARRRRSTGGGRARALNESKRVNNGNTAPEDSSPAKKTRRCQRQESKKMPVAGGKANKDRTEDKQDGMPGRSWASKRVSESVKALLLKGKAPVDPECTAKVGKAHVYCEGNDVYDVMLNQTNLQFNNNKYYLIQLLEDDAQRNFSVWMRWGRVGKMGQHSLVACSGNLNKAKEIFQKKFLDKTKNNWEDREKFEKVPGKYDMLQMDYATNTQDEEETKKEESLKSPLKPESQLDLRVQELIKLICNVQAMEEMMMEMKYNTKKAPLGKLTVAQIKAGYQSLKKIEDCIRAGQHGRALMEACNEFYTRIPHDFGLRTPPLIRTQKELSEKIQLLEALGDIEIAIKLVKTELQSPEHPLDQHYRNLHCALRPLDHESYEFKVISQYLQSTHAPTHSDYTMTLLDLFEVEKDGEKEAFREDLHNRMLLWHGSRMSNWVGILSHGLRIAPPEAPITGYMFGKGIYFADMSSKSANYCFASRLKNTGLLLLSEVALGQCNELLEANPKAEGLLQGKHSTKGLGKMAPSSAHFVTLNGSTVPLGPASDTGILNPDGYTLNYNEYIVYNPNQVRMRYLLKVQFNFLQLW
Protein mono-ADP-ribosyltransferase PARP6 (Homo sapiens), sequence (Q2NL67 whole entry): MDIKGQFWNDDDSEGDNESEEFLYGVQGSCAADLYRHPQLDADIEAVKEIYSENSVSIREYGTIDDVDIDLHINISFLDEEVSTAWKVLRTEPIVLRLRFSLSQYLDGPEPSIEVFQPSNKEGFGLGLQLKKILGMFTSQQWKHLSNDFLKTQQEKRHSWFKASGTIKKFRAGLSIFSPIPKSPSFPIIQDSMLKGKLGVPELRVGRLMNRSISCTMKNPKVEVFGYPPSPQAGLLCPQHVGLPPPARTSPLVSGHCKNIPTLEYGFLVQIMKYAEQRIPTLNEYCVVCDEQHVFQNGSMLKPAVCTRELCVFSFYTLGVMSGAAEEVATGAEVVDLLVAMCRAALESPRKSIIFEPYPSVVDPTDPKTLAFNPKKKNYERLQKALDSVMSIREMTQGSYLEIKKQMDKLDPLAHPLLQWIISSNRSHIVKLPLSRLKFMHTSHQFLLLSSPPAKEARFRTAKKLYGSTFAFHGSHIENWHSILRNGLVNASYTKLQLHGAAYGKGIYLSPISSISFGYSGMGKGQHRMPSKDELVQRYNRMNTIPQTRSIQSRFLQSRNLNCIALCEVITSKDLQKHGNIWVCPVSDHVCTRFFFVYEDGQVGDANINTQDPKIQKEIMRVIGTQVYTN

CC(C)(C)c1ccc(-c2nc3c(sc4ccccc43)c(=O)[nH]2)cc1
IC50 [1]: 21.3 nM | inhibition [2]: 0% | growth inhibition (GI) (RKO [3]): inactive | growth inhibition (GI) (RKO [4]): Active | inhibition [5]: 6% | inhibition [6]: 3% | inhibition [7]: 10%
